In ChEMBL document CHEMBL2062484, “Design of barbiturate-nitrate hybrids that inhibit MMP-9 activity and secretion” (J Med Chem, 2012):
The source made the active and inactive calls. The rule behind the calls is not given here.

Columns and labels:
Caco-2 [1] = experiment: Inhibition of IL1beta/TNFalpha-stimulated MMP-2 secretion in human Caco2 cells at 10 uM after 24 hrs by densitometric analysis; type: functional, cell-based
Method in brief: (§1)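 Near-confluent (~75%) Caco-2 switched to serum-free medium, pretreated 30 min with compound (10 μM, DMSO <1%), then TNF-α and IL-1β 10 ng/mL for 24 h at 37 °C. Cleared supernatants normalized by Bradford protein, run on 2% gelatin SDS-PAGE, Triton washed, developed 48 h at 37 °C in Tris pH 7.5/CaCl2 buffer, Coomassie stained; lysis bands quantified by densitometry as % of cytokine-only control.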

HT-1080 [2] = experiment: Inhibition of PMA-stimulated MMP-2 secretion in human HT1080 cells at 100 uM after 24 hrs by gelatin zymography; type: functional, cell-based
Method in brief: (§2)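 HT1080 at ~75% confluence switched to serum-free medium, pretreated 3 h with compound (100 μM; DMSO ≤0.1%), then PMA 10 μM for 24 h at 37 °C. Cleared supernatants loaded at equal protein on 2% gelatin SDS-PAGE, Triton washed, developed 48 h at 37 °C in Tris pH 7.5/CaCl2 buffer, Coomassie stained; gelatinolytic bands quantified by densitometry relative to stimulated control.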

Caco-2 [3] = experiment: Inhibition of IL1beta/TNFalpha-stimulated MMP-9 secretion in human Caco2 cells at 10 uM after 24 hrs by densitometric analysis; type: functional, cell-based; method in brief: as §1
HT-1080 [4] = experiment: Induction of apoptosis in human HT1080 cells assessed as increase in apoptotic cell population at 10 uM after 24 hrs by Annexin V FITC staining based flow cytometry; conditions: ht-1080, 24 h
Method in brief: (§3)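 Cells at 80% confluence in T25 flasks treated 24 h serum-free with compound (10 μM); vehicle-only controls. Cells washed in Hepes pH 7.4/NaCl/CaCl2 binding buffer, double-stained with Annexin V-FITC and propidium iodide 15 min at room temperature in dark, read by flow cytometry within 5 min; expressed as % of control fluorescence.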

Caco-2 [5] = experiment: Induction of nitrate release in human Caco2 cells at 10 uM after 24 hrs by Griess assay; type: functional, cell-based
Method in brief: (§4)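 Compounds incubated 24 h with Caco-2 monolayers at 200 or 10 μM (n = 3). Supernatant nitrite read by Griess reaction (sulfanilamide 2% plus N-1-naphthylethylenediamine) at 4 °C, 45 min shaking, A540; nitrate measured after VCl3 reduction. Quantified against sodium nitrite/nitrate standards 3−200 μM; NOx = nitrite + nitrate.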

[6] = Cytotoxicity against human Caco2 cells assessed as cell viability after 24 hrs by MTT assay; type: cell-based; conditions: Caco-2 cells
Method in brief: (§5)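 Cells seeded (Caco-2 8 × 10³/well, HT1080 12 × 10⁴/well), grown to 70% confluence, serum-starved 1 h, then exposed to compound at 0.1−200 μM (eight levels) serum-free for 24 h. MTT 0.5 mg/mL for 3 h at 37 °C, formazan dissolved in DMSO, OD 540 nm; viability as % of untreated. CC50 from sigmoidal fits; three experiments, triplicate wells.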

HT-1080 [7] = experiment: Inhibition of PMA-stimulated MMP-9 secretion in human HT1080 cells at 100 uM after 24 hrs by gelatin zymography; type: functional; conditions: HT-1080, 24 h; method in brief: as §2
[8] = Cytotoxicity against human HT1080 cells assessed as cell viability after 24 hrs by MTT assay; type: cell-based; conditions: HT-1080 cells; method in brief: as §5
HT-1080 [9] = experiment: Induction of apoptosis in human HT1080 cells assessed as increase in necrotic cell population at 10 uM after 24 hrs by Annexin V FITC staining based flow cytometry; conditions: ht-1080, 24 h; method in brief: as §3
Caco-2 [10] = experiment: Induction of apoptosis in human Caco2 cells assessed as increase in apoptotic cell population at 10 uM after 24 hrs by Annexin V FITC staining based flow cytometry; conditions: caco-2, 24 h; method in brief: as §3
Caco-2 [11] = experiment: Induction of nitrite release in human Caco2 cells at 200 uM after 24 hrs by Griess assay; type: functional, cell-based; method in brief: as §4
Caco-2 [12] = experiment: Induction of nitrate release in human Caco2 cells at 200 uM after 24 hrs by Griess assay; type: functional, cell-based; method in brief: as §4
[13] = molecular target: Matrix metalloproteinase-9 (Homo sapiens, UniProt P14780); experiment: Inhibition of p-aminophenylmercuric acetate stimulated human recombinant MMP-9 using (7-methoxycoumarin-4-yl)-acetyl-pro-Leu-Gly-Leu-(3-(2,4-dinitrophenyl)-L-2,3-diaminopropionyl)-Ala-Arg-NH2 as substrate after 45 mins by fluorogenic assay
Chain of Matrix metalloproteinase-9 (P14780 whole entry): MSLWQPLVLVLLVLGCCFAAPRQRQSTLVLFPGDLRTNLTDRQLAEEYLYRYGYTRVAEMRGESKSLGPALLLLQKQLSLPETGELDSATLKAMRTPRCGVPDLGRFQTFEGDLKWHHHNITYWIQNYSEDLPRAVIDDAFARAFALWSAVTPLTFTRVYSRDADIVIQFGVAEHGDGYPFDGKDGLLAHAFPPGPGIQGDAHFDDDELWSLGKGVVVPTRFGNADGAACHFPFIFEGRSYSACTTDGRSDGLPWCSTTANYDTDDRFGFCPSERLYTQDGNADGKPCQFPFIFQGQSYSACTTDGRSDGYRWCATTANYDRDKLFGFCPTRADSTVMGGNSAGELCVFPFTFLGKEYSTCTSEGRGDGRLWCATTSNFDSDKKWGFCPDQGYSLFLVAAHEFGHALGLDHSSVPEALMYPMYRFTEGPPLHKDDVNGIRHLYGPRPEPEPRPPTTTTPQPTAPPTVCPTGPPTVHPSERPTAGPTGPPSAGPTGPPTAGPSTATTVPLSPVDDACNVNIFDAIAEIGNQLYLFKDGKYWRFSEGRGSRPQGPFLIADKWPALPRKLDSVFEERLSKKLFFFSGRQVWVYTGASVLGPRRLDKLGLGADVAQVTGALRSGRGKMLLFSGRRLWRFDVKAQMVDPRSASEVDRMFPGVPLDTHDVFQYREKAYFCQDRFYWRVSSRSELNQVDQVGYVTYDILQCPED

Caco-2 [14] = experiment: Induction of nitrite release in human Caco2 cells at 10 uM after 24 hrs by Griess assay; type: functional, cell-based; method in brief: as §4
[15] = Cytotoxicity against human Caco2 cells assessed as inhibition of cell viability at 12.5 uM after 24 hrs by MTT assay; type: cell-based; conditions: Caco-2 cells, read-out: INH; method in brief: as §5
Caco-2 [16] = experiment: Inhibition of HGF stimulated human Caco2 cells migration through matrigel membrane at 100 nM by staining based light microscopic analysis; type: functional
Method in brief: (§6)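 Matrigel-coated invasion chamber inserts, 8 μm pore membrane, 0.5 mL of 2 × 10⁵ Caco-2 cells/mL; stimulated with HGF (100 or 500 ng/mL) or PMA (10 μM) with compound (100 nM or 10 μM); 48 h invasion at 37 °C, 5% CO2. Non-invading cells swabbed off, lower-surface cells Diff-Quik stained and counted by light microscopy; normalized to stimulated control; duplicates.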

Caco-2 [17] = experiment: Induction of apoptosis in human Caco2 cells assessed as increase in necrotic cell population at 10 uM after 24 hrs by Annexin V FITC staining based flow cytometry; conditions: caco-2, 24 h; method in brief: as §3
[18] = molecular target: 72 kDa type IV collagenase (Homo sapiens, UniProt P08253); experiment: Inhibition of p-aminophenylmercuric acetate stimulated human recombinant MMP-2 using (7-methoxycoumarin-4-yl)-acetyl-pro-Leu-Gly-Leu-(3-(2,4-dinitrophenyl)-L-2,3-diaminopropionyl)-Ala-Arg-NH2 as substrate after 45 mins by fluorogenic assay
Chain of 72 kDa type IV collagenase (P08253 whole entry): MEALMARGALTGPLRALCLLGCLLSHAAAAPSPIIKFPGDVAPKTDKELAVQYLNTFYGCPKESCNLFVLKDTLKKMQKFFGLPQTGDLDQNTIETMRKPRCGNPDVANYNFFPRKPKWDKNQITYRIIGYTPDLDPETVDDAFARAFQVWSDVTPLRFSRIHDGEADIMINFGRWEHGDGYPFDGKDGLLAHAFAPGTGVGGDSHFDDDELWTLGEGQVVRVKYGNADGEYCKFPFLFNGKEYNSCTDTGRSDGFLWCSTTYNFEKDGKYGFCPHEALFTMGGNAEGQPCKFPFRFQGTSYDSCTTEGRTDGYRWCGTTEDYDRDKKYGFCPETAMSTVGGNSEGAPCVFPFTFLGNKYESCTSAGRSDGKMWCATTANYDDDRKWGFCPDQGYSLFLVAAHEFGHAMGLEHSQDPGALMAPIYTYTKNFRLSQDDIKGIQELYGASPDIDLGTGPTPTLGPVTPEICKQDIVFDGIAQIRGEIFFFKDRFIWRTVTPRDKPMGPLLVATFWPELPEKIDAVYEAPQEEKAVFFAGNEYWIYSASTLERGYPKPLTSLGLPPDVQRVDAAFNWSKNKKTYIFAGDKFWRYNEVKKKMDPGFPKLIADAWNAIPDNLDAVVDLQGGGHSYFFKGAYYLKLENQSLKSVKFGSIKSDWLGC

Caco-2 [19] = experiment: Inhibition of PMA-stimulated human Caco2 cells migration through matrigel membrane at 10 uM after 48 hrs by light microscopic analysis; type: functional; conditions: Caco-2, 48 h; method in brief: as §6
[20] = Cytotoxicity against human Caco2 cells assessed as inhibition of cell viability at 2.5 uM after 24 hrs by MTT assay; type: cell-based; conditions: Caco-2 cells, read-out: INH; method in brief: as §5
Caco-2 [21] = experiment: Inhibition of HGF-stimulated human Caco2 cells invasion at 10 uM by light microscopic analysis; type: functional; method in brief: as §6
[22] = Cytotoxicity against human Caco2 cells assessed as inhibition of cell viability at 100 uM after 24 hrs by MTT assay; type: cell-based; conditions: Caco-2 cells, read-out: INH; method in brief: as §5

Structure (SMILES)	inhibition (Caco-2 [1])	inhibition (HT-1080 [2])	inhibition (Caco-2 [3])	Activity (HT-1080 [4])	Activity (Caco-2 [5])	CC50 at 24 h [6]	inhibition at 100 µM (HT-1080 [7])	CC50 at 24 h [8]	Activity (HT-1080 [9])	Activity (Caco-2 [10])	Activity (Caco-2 [11])	Activity (Caco-2 [12])	IC50 [13]	Activity (Caco-2 [14])	inhibition at 0.1 µM (Caco-2 [16])	Activity (Caco-2 [17])	IC50 [18]	inhibition at 10 µM (Caco-2 [19])	further results
O=C1NC(=O)C(c2ccc(Oc3ccccc3)cc2)(N2CCCC(CO[N+](=O)[O-])C2)C(=O)N1 (stereo not given)	inactive	Active	Active	Non-toxic	inactive	> 12500 nM	> 80%	8100 nM	Non-toxic	Non-toxic	Active	Active	104 nM	inactive	40.7%	Non-toxic	179 nM		cytotoxicity at 24 h, 12.5 µM [15]: 37%
O=C1NC(=O)C(c2ccc(Oc3ccccc3)cc2)(N2CCC(CO[N+](=O)[O-])CC2)C(=O)N1	inactive	Active	Active	Non-toxic	inactive	> 12500 nM	> 80%	11800 nM	Non-toxic	Non-toxic	Active	Active	212 nM	inactive	35.8%	Non-toxic	219 nM	64.9%	cytotoxicity at 24 h, 2.5 µM [20]: 12%
O=C1NC(=O)C(c2ccc(Oc3ccccc3)cc2)(N(CCO)CCO)C(=O)N1						8200 nM		6800 nM					26 nM		51.2%		3.8 nM		
O=C1NC(=O)C(c2ccc(Oc3ccccc3)cc2)(N(CCO[N+](=O)[O-])CCO[N+](=O)[O-])C(=O)N1	inactive	Active	Active	Non-toxic		> 100000 nM	> 80%	72000 nM	Non-toxic	Non-toxic	Active	Active	91 nM		51.4%	Non-toxic	328 nM	43.3%	inhibition at 10 µM (Caco-2 [21]): 51%; cytotoxicity at 24 h, 100 µM [22]: 6%
O=C1NC(=O)C(c2ccc(Oc3ccccc3)cc2)(N2CCN(CCO[N+](=O)[O-])CC2)C(=O)N1	inactive	Active	Active	Non-toxic		26000 nM	> 80%	12800 nM	Non-toxic	Non-toxic	Active	Active	92 nM		34.8%	Non-toxic	149 nM		
O=C1NC(=O)C(c2ccc(Oc3ccccc3)cc2)(N2CCCC(CO)C2)C(=O)N1 (stereo not given)						33100 nM		46400 nM					6.2 nM		55.3%		15 nM		
